Experimental data: ChEMBL document CHEMBL3797186, “Single Residue Substitutions That Confer Voltage-Gated Sodium Ion Channel Subtype Selectivity in the NaV1.7 Inhibitory Peptide GpTx-1” (J Med Chem, 2016)
Positions of bridges follow the written chain, without caps; N, C: chain ends. Residues, ends and D or L forms follow the SMILES beside them.

Molecular target: Sodium channel protein type 5 subunit alpha (Homo sapiens, UniProt Q14524)
Experiment: Inhibition of human Nav1.5 expressed in HEK293 cells assessed as inward peak current by ion-works quattro patch clamp electrophysiology method
Type: cell-based
How it was run: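 Stable HEK293 line expressing human NaV1.5, recorded by population patch clamp on the IonWorks Quattro.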

Chain of Sodium channel protein type 5 subunit alpha (Q14524 whole entry): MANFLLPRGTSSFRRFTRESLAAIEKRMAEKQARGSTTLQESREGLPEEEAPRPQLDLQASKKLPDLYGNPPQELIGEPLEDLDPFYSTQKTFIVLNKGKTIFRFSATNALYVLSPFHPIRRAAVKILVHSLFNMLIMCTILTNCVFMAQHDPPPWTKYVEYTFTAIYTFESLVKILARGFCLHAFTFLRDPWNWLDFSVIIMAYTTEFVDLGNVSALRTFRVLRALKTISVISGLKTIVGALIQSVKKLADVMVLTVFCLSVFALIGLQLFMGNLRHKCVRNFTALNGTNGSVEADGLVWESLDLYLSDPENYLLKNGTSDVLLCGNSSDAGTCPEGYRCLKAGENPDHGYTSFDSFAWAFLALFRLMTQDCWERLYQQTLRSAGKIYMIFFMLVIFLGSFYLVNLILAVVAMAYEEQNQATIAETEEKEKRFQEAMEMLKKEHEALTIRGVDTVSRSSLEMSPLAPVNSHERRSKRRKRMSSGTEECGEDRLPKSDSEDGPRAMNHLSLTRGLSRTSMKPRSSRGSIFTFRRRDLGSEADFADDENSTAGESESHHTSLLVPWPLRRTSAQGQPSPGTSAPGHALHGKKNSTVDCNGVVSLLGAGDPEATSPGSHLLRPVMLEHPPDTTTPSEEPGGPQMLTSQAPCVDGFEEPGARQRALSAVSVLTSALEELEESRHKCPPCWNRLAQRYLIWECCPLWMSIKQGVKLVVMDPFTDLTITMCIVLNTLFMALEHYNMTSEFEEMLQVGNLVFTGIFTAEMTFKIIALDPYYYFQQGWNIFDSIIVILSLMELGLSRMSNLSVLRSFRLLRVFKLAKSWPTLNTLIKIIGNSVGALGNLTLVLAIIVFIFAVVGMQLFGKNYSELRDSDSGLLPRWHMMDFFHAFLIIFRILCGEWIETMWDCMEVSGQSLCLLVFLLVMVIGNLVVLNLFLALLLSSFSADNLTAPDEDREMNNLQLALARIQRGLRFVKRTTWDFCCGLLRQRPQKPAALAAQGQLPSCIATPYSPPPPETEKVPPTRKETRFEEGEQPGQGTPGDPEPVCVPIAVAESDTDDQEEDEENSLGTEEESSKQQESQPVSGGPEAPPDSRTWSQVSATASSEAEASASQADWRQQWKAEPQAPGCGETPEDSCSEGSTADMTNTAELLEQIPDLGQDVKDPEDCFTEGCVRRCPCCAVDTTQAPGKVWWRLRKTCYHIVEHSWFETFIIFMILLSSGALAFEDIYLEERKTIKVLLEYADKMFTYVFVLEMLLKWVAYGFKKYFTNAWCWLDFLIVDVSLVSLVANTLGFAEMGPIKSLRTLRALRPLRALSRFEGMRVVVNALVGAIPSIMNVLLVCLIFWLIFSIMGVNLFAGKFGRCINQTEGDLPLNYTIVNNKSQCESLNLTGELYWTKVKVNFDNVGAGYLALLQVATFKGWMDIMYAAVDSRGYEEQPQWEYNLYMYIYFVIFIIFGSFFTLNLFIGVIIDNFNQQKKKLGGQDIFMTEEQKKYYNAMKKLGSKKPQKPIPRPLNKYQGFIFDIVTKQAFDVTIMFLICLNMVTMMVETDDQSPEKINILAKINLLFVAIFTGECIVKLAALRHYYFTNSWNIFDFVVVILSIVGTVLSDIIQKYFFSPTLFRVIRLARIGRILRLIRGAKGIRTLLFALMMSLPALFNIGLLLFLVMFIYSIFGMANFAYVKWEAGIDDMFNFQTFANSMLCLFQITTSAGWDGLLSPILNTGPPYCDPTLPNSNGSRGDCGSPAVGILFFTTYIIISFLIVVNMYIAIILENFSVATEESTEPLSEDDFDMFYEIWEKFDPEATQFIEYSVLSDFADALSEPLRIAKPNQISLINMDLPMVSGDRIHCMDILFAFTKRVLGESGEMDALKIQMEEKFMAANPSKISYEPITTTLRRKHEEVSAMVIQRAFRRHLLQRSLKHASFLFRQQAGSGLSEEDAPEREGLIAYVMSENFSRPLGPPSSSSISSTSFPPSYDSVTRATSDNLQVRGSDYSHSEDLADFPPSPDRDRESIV

Compound	IC50 [µM]
CC[C@H](C)[C@@H]1NC(=O)[C@@H]2CSSC[C@@H]3NC(=O)[C@H](C(C)C)NC(=O)[C@H](CC(C)C)NC(=O)[C@H](CC(N)=O)NC(=O)[C@@H]4CCCN4C(=O)[C@H](CCCNC(=N)N)NC(=O)[C@H](CSSC[C@H](NC(=O)[C@@H](N)CC(=O)O)C(=O)N[C@@H](CC(C)C)C(=O)NCC(=O)N[C@@H](Cc4ccccc4)C(=O)N[C@@H](CCSC)C(=O)N[C@@H](CCCNC(=N)N)C(=O)N[C@@H](CCCCN)C(=O)N2)NC(=O)[C@H](CSSC[C@@H](C(=O)N[C@@H](CCCCN)C(=O)N[C@@H](Cc2ccc(O)cc2)C(=O)N[C@H](C(=O)N[C@@H](Cc2ccccc2)C(N)=O)C(C)C)NC(=O)[C@H](Cc2c[nH]c4ccccc24)NC(=O)[C@H](CCC(=O)O)NC(=O)[C@H](Cc2cnc[nH]2)NC(=O)[C@H]([C@@H](C)O)NC(=O)[C@H](CCCNC(=N)N)NC(=O)[C@H](CO)NC3=O)NC(=O)[C@H](CCCCN)NC(=O)[C@H](CC(=O)O)NC(=O)[C@H](CC(N)=O)NC(=O)[C@H](CC(=O)O)NC(=O)[C@@H]2CCCN2C1=O (H-DCLGFMRKCIPDNDKCCRPNLVCSRTHEWCKYVF-NH2; disulfide 2-17, 9-23, 16-30)	> 5
CC[C@H](C)[C@@H]1NC(=O)[C@@H]2CSSC[C@@H]3NC(=O)[C@H](CCC(=O)O)NC(=O)[C@H](CC(C)C)NC(=O)[C@H](CC(N)=O)NC(=O)[C@@H]4CCCN4C(=O)[C@H](CCCNC(=N)N)NC(=O)[C@H](CSSC[C@H](NC(=O)[C@@H](N)CC(=O)O)C(=O)N[C@@H](CC(C)C)C(=O)NCC(=O)N[C@@H](Cc4ccccc4)C(=O)N[C@@H](CCSC)C(=O)N[C@@H](CCCNC(=N)N)C(=O)N[C@@H](CCCCN)C(=O)N2)NC(=O)[C@H](CSSC[C@@H](C(=O)N[C@@H](CCCCN)C(=O)N[C@@H](Cc2ccc(O)cc2)C(=O)N[C@H](C(=O)N[C@@H](Cc2ccccc2)C(N)=O)C(C)C)NC(=O)[C@H](Cc2c[nH]c4ccccc24)NC(=O)[C@H](CCCCN)NC(=O)[C@H](Cc2cnc[nH]2)NC(=O)[C@H]([C@@H](C)O)NC(=O)[C@H](CCCNC(=N)N)NC(=O)[C@H](CO)NC3=O)NC(=O)[C@H](CCCCN)NC(=O)[C@H](CC(=O)O)NC(=O)[C@H](CC(N)=O)NC(=O)[C@H](CC(=O)O)NC(=O)[C@@H]2CCCN2C1=O (H-DCLGFMRKCIPDNDKCCRPNLECSRTHKWCKYVF-NH2; disulfide 2-17, 9-23, 16-30)	> 5
CSCC[C@@H]1NC(=O)[C@H](Cc2ccccc2)NC(=O)CNC(=O)[C@H](CC(C)C)NC(=O)[C@@H](NC(=O)[C@@H](N)CC(=O)O)CSSC[C@@H]2NC(=O)[C@@H]3CSSC[C@@H](C(=O)N[C@@H](CCCCN)C(=O)N[C@@H](Cc4ccc(O)cc4)C(=O)N[C@H](C(=O)N[C@@H](Cc4ccccc4)C(N)=O)C(C)C)NC(=O)[C@H](Cc4c[nH]c5ccccc45)NC(=O)[C@H](CCCCN)NC(=O)[C@H](Cc4cnc[nH]4)NC(=O)[C@H]([C@@H](C)O)NC(=O)[C@H](CCCNC(=N)N)NC(=O)[C@H](CO)NC(=O)[C@H](CSSC[C@H](NC(=O)[C@H](CCCCN)NC(=O)[C@H](CCCNC(=N)N)NC1=O)C(=O)N[C@@H](Cc1ccccc1)C(=O)N1CCC[C@H]1C(=O)N[C@@H](CC(=O)O)C(=O)N[C@@H](CC(N)=O)C(=O)N[C@@H](CC(=O)O)C(=O)N[C@@H](CCCCN)C(=O)N3)NC(=O)[C@H](C(C)C)NC(=O)[C@H](CC(C)C)NC(=O)[C@H](CC(N)=O)NC(=O)[C@@H]1CCCN1C(=O)[C@H](CCCNC(=N)N)NC2=O (H-DCLGFMRKCFPDNDKCCRPNLVCSRTHKWCKYVF-NH2; disulfide 2-17, 9-23, 16-30)	> 5
CC[C@H](C)[C@@H]1NC(=O)[C@@H]2CSSC[C@@H]3NC(=O)[C@H](C(C)C)NC(=O)[C@H](CC(C)C)NC(=O)[C@H](CC(N)=O)NC(=O)[C@@H]4CCCN4C(=O)[C@H](CCCNC(=N)N)NC(=O)[C@H](CSSC[C@H](NC(=O)[C@@H](N)CC(=O)O)C(=O)N[C@@H](CC(C)C)C(=O)NCC(=O)N[C@@H](Cc4ccccc4)C(=O)N[C@@H](Cc4cccc5ccccc45)C(=O)N[C@@H](CCCNC(=N)N)C(=O)N[C@@H](CCCCN)C(=O)N2)NC(=O)[C@H](CSSC[C@@H](C(=O)N[C@@H](CCCCN)C(=O)N[C@@H](Cc2ccc(O)cc2)C(=O)N[C@H](C(=O)N[C@@H](Cc2ccccc2)C(N)=O)C(C)C)NC(=O)[C@H](Cc2c[nH]c4ccccc24)NC(=O)[C@H](CCCCN)NC(=O)[C@H](Cc2cnc[nH]2)NC(=O)[C@H]([C@@H](C)O)NC(=O)[C@H](CCCNC(=N)N)NC(=O)[C@H](CO)NC3=O)NC(=O)[C@H](CCCCN)NC(=O)[C@H](CC(=O)O)NC(=O)[C@H](CC(N)=O)NC(=O)[C@H](CC(=O)O)NC(=O)[C@@H]2CCCN2C1=O	2.3
CC[C@H](C)[C@@H]1NC(=O)[C@@H]2CSSC[C@@H]3NC(=O)[C@H](C(C)C)NC(=O)[C@H](CC(C)C)NC(=O)[C@H](CC(N)=O)NC(=O)[C@H](CCCNC(=N)N)NC(=O)[C@H](CCCNC(=N)N)NC(=O)[C@H](CSSC[C@H](NC(=O)[C@@H](N)CC(=O)O)C(=O)N[C@@H](CC(C)C)C(=O)NCC(=O)N[C@@H](Cc4ccccc4)C(=O)N[C@@H](CCSC)C(=O)N[C@@H](CCCNC(=N)N)C(=O)N[C@@H](CCCCN)C(=O)N2)NC(=O)[C@H](CSSC[C@@H](C(=O)N[C@@H](CCCCN)C(=O)N[C@@H](Cc2ccc(O)cc2)C(=O)N[C@H](C(=O)N[C@@H](Cc2ccccc2)C(N)=O)C(C)C)NC(=O)[C@H](Cc2c[nH]c4ccccc24)NC(=O)[C@H](CCCCN)NC(=O)[C@H](Cc2cnc[nH]2)NC(=O)[C@H]([C@@H](C)O)NC(=O)[C@H](CCCNC(=N)N)NC(=O)[C@H](CO)NC3=O)NC(=O)[C@H](CCCCN)NC(=O)[C@H](CC(=O)O)NC(=O)[C@H](CC(N)=O)NC(=O)[C@H](CC(=O)O)NC(=O)[C@@H]2CCCN2C1=O (H-DCLGFMRKCIPDNDKCCRRNLVCSRTHKWCKYVF-NH2; disulfide 2-17, 9-23, 16-30)	> 5
CC[C@H](C)[C@@H]1NC(=O)[C@@H]2CSSC[C@@H]3NC(=O)[C@H](C(C)C)NC(=O)[C@H](CC(C)C)NC(=O)[C@H](CC(N)=O)NC(=O)[C@@H]4CCCN4C(=O)[C@H](CCCNC(=N)N)NC(=O)[C@H](CSSC[C@H](NC(=O)[C@@H](N)CC(=O)O)C(=O)N[C@@H](CC(C)C)C(=O)NCC(=O)N[C@@H](Cc4ccccc4)C(=O)N[C@@H](CCSC)C(=O)N[C@@H](CCCNC(=N)N)C(=O)N[C@@H](CCCCN)C(=O)N2)NC(=O)[C@H](CSSC[C@@H](C(=O)N[C@@H](CCCCN)C(=O)N[C@@H](Cc2ccc(O)cc2)C(=O)N[C@H](C(=O)N[C@@H](Cc2ccccc2)C(=O)N[C@@H](CCC(=O)O)C(N)=O)C(C)C)NC(=O)[C@H](Cc2c[nH]c4ccccc24)NC(=O)[C@H](CCCCN)NC(=O)[C@H](Cc2c[nH]cn2)NC(=O)[C@H]([C@@H](C)O)NC(=O)[C@H](CCCNC(=N)N)NC(=O)[C@H](CO)NC3=O)NC(=O)[C@H](CCCCN)NC(=O)[C@H](CC(=O)O)NC(=O)[C@H](CC(N)=O)NC(=O)[C@H](CC(=O)O)NC(=O)[C@@H]2CCCN2C1=O	> 5
CC[C@H](C)[C@@H]1NC(=O)[C@@H]2CSSC[C@@H]3NC(=O)[C@H](C(C)C)NC(=O)[C@H](CC(C)C)NC(=O)[C@H](CC(N)=O)NC(=O)[C@@H]4CCCN4C(=O)[C@H](CCCNC(=N)N)NC(=O)[C@H](CSSC[C@H](NC(=O)[C@@H](N)CC(=O)O)C(=O)N[C@@H](CC(C)C)C(=O)NCC(=O)N[C@@H](Cc4ccccc4)C(=O)N[C@@H](CCSC)C(=O)N[C@@H](CCCNC(=N)N)C(=O)N[C@@H](CCCCN)C(=O)N2)NC(=O)[C@H](CSSC[C@@H](C(=O)N[C@@H](CCCCN)C(=O)N[C@@H](Cc2ccc(O)cc2)C(=O)N[C@H](C(N)=O)C(C)C)NC(=O)[C@H](Cc2c[nH]c4ccccc24)NC(=O)[C@H](CCCCN)NC(=O)[C@H](Cc2cnc[nH]2)NC(=O)[C@H]([C@@H](C)O)NC(=O)[C@H](CCCNC(=N)N)NC(=O)[C@H](CO)NC3=O)NC(=O)[C@H](CCCCN)NC(=O)[C@H](CC(=O)O)NC(=O)[C@H](CC(N)=O)NC(=O)[C@H](CC(=O)O)NC(=O)[C@@H]2CCCN2C1=O (H-DCLGFMRKCIPDNDKCCRPNLVCSRTHKWCKYV-NH2; disulfide 2-17, 9-23, 16-30)	> 5
CC[C@H](C)[C@@H]1NC(=O)[C@@H]2CSSC[C@@H]3NC(=O)[C@H](C(C)C)NC(=O)[C@H](CC(C)C)NC(=O)[C@H](CCCNC(=N)N)NC(=O)[C@@H]4CCCN4C(=O)[C@H](CCCNC(=N)N)NC(=O)[C@H](CSSC[C@H](NC(=O)[C@@H](N)CC(=O)O)C(=O)N[C@@H](CC(C)C)C(=O)NCC(=O)N[C@@H](Cc4ccccc4)C(=O)N[C@@H](CCSC)C(=O)N[C@@H](CCCNC(=N)N)C(=O)N[C@@H](CCCCN)C(=O)N2)NC(=O)[C@H](CSSC[C@@H](C(=O)N[C@@H](CCCCN)C(=O)N[C@@H](Cc2ccc(O)cc2)C(=O)N[C@H](C(=O)N[C@@H](Cc2ccccc2)C(N)=O)C(C)C)NC(=O)[C@H](Cc2c[nH]c4ccccc24)NC(=O)[C@H](CCCCN)NC(=O)[C@H](Cc2cnc[nH]2)NC(=O)[C@H]([C@@H](C)O)NC(=O)[C@H](CCCNC(=N)N)NC(=O)[C@H](CO)NC3=O)NC(=O)[C@H](CCCCN)NC(=O)[C@H](CC(=O)O)NC(=O)[C@H](CC(N)=O)NC(=O)[C@H](CC(=O)O)NC(=O)[C@@H]2CCCN2C1=O (H-DCLGFMRKCIPDNDKCCRPRLVCSRTHKWCKYVF-NH2; disulfide 2-17, 9-23, 16-30)	> 5
CC[C@H](C)[C@@H]1NC(=O)[C@@H]2CSSC[C@@H]3NC(=O)[C@H](C(C)C)NC(=O)[C@H](CC(C)C)NC(=O)[C@H](CC(N)=O)NC(=O)[C@@H]4CCCN4C(=O)[C@H](CCCNC(=N)N)NC(=O)[C@H](CSSC[C@H](NC(=O)[C@@H](N)CC(=O)O)C(=O)N[C@@H](CC(C)C)C(=O)NCC(=O)N[C@@H](Cc4ccccc4)C(=O)N[C@@H](CCSC)C(=O)N[C@@H](CCCNC(=N)N)C(=O)N[C@@H](CCCCN)C(=O)N2)NC(=O)[C@H](CSSC[C@@H](C(=O)N[C@@H](CCCCN)C(=O)N[C@@H](Cc2ccc(O)cc2)C(=O)N[C@H](C(=O)N[C@@H](Cc2ccccc2)C(N)=O)C(C)C)NC(=O)[C@H](Cc2c[nH]c4ccccc24)NC(=O)[C@H](CCCCN)NC(=O)[C@H](Cc2cnc[nH]2)NC(=O)[C@H]([C@@H](C)O)NC(=O)[C@H](CCCNC(=N)N)NC(=O)[C@H](CO)NC3=O)NC(=O)[C@H](CCCCN)NC(=O)[C@H](CC(=O)O)NC(=O)[C@H](CC(N)=O)NC(=O)[C@H](CCCNC(=N)N)NC(=O)[C@@H]2CCCN2C1=O (H-DCLGFMRKCIPRNDKCCRPNLVCSRTHKWCKYVF-NH2; disulfide 2-17, 9-23, 16-30)	> 4.8
